Data as given in ChEMBL document CHEMBL2010769, “Synthesis and antiviral activity of 6-deoxycyclopropavir, a new prodrug of cyclopropavir” (Bioorg Med Chem, 2012).
Calls of active or inactive are those of the source. No cut-off for these calls is given here.

Experiments:
Human betaherpesvirus 5 [1] = test: Antiviral activity against HCMV AD169 infected in HFF assessed as reduction in virus induced cytopathic effect; type: functional, organism-based; conditions: Human betaherpesvirus 5, AD169
In short: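 HCMV work used human foreskin fibroblasts as primary cultures, propagated in MEM with 10% FBS and L-glutamine, with or without antibiotics.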

Murid betaherpesvirus 1 [2] = test: Antiviral activity against MCMV infected in BALB/c mouse assessed as decrease in virus-induced mean day of death at 5.6 mg/kg, po qd for 5 days administered 24 hrs after viral infection (reference value: 4.9 +/- 0.7 days); type: functional
Mus musculus [3] = test: Toxicity in BALB/c mouse assessed as body weight loss at 50 mg/kg, po qd for 5 days relative to control; type: organism-based; parameters: dose 50 mg/kg, route oral; conditions: in vivo, 120 h
In short: (§1)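 Uninfected female BALB/c mice, 3 weeks old, in groups of 5. Compound suspended in 0.4% carboxymethylcellulose and given orally in 0.2 mL once daily for 5 days at 50, 16.7 or 5.6 mg/kg. Mean group body weight tracked over days 1–5 plus day 6 recovery. Clinical signs (ruffled coat, behaviour) were observed. Comparison was with vehicle-treated or untreated mice.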

Murid betaherpesvirus 1 [4] = test: Antiviral activity against MCMV infected in BALB/c mouse assessed as decrease in virus-induced mean day of death at 16.7 mg/kg, po qd for 5 days administered 48 hrs after viral infection (reference value: 5.1 +/- 0.9 days); type: functional
[5] = Prodrug activation assessed as cyclopropavir formation in presence of cow milk xanthine oxidase; conditions: cattle
In short: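 Cow-milk xanthine oxidase, 0.4 units, acting on 0.07 mM substrate in 0.05 M Na2HPO4, pH 7.5, at room temperature. Conversion followed continuously at 304 nm. UV spectra were taken before enzyme addition (T = 0) and at 720 min and matched against authentic parent and product.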

Murid betaherpesvirus 1 [6] = test: Antiviral activity against MCMV infected in BALB/c mouse assessed as decrease in virus-induced mean day of death at 50 mg/kg, po qd for 5 days administered 48 hrs after viral infection (reference value: 5.1 +/- 0.9 days); type: functional
Mus musculus [7] = test: Toxicity in BALB/c mouse assessed as changes in behavior at 5.6 mg/kg, po qd for 5 days relative to control; type: organism-based; parameters: dose 5.6 mg/kg, route oral; conditions: in vivo, 120 h; in short: as §1
Mus musculus [8] = test: Toxicity in BALB/c mouse assessed as changes in behavior at 50 mg/kg, po qd for 5 days relative to control; type: organism-based; parameters: dose 50 mg/kg, route oral; conditions: in vivo, 120 h; in short: as §1
Human alphaherpesvirus 1 = test: Antiviral activity against HSV1 infected in HFF assessed as reduction in virus induced cytopathic effect; type: functional, organism-based
Human betaherpesvirus 5 [9] = test: Antiviral activity against HCMV Toledo infected in human thymus/liver tissue xenografted in SCID mouse assessed as decrease in viral infection at 12.5 mg/kg, po qd for 28 days by RT-PCR analysis (reference value: 92%); type: functional, strain Toledo; parameters: scale not given: the % may be the effect or the level left
Human betaherpesvirus 5 [10] = test: Antiviral activity against HCMV Toledo infected in human thymus/liver tissue xenografted in SCID mouse assessed as mean log10 genome equivalents/animal at 12.5 mg/kg, po qd for 28 days measured on day 35 by RT-PCR analysis (reference value: 3.28 +/- 1.422); type: functional, strain Toledo
Cowpox virus = test: Antiviral activity against Cowpox virus infected in HFF assessed as reduction in virus induced cytopathic effect at 100 uM; type: functional, organism-based
[11] = Cytotoxicity against human Akata cells; type: cell-based
Human betaherpesvirus 5 [12] = test: Antiviral activity against HCMV Toledo infected in human thymus/liver tissue xenografted in SCID mouse assessed as decrease in viral infection at 6.25 mg/kg, po qd for 28 days by RT-PCR analysis (reference value: 92%); type: functional, strain Toledo; parameters: scale not given: the % may be the effect or the level left
Murid betaherpesvirus 1 [13] = test: Antiviral activity against MCMV infected in BALB/c mouse assessed as decrease in virus-induced mean day of death at 50 mg/kg, po qd for 5 days administered 24 hrs after viral infection (reference value: 4.9 +/- 0.7 days); type: functional
Human betaherpesvirus 5 [14] = test: Antiviral activity against HCMV Toledo infected in human thymus/liver tissue xenografted in SCID mouse assessed as decrease in viral infection at 6.25 mg/kg, po qd for 28 days measured on day 35 by RT-PCR analysis (reference value: 67%); type: functional, strain Toledo; parameters: scale not given: the % may be the effect or the level left
[15] = Cytotoxicity against HFF; type: cell-based; conditions: human, HFF cells
Mus musculus [16] = test: Toxicity in BALB/c mouse assessed as changes in behavior at 16.7 mg/kg, po qd for 5 days relative to control; type: organism-based; parameters: dose 16.7 mg/kg, route oral; conditions: in vivo, 120 h; in short: as §1

## Nc1ncc2ncn(/C=C3/CC3(CO)CO)c2n1
Human betaherpesvirus 5 [1]
  EC50: > 300 µM
Murid betaherpesvirus 1 [2]
  Activity: 6 days
Mus musculus [3]
  Activity: 17%
Murid betaherpesvirus 1 [4]
  Activity: 7 days
[5]
  Drug metabolism: Active
Murid betaherpesvirus 1 [6]
  Activity: 11.9 days
Mus musculus [7]
  Activity: Non-toxic
Mus musculus [8]
  Activity: Non-toxic
Human alphaherpesvirus 1
  EC50: > 300 µM
Human betaherpesvirus 5 [9]
  Activity: 50%
Human betaherpesvirus 5 [10]
  Activity: 2.69
Cowpox virus
  Activity: inactive
[11]
  CC50: 71 µM
Human betaherpesvirus 5 [12]
  Activity: 58%
Murid betaherpesvirus 1 [13]
  Activity: 8.3 days
Human betaherpesvirus 5 [14]
  Activity: 100%
[15]
  CC50: > 100 µM
Mus musculus [16]
  Activity: Non-toxic
